Test results taken from ChEMBL document CHEMBL2385064, “Selective CB2 agonists with anti-pruritic activity: discovery of potent and orally available bicyclic 2-pyridones” (Bioorg Med Chem, 2013).
Activity calls are given as the source filed them. The calls are words filed in the database; no cut-off is given here.

Key:
Cannabinoid receptor 2 [1] = biological target: T1, Cannabinoid receptor 2 (Homo sapiens, UniProt P34972); test: Displacement of [3H]-CP-55,940 from human CB2 receptor expressed in CHO cell membranes
Summary of the method: (§1)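 Competition binding against [3H]-CP-55,940 on membranes from CHO cells stably expressing recombinant human CB1 or CB2. Between-day coefficient of variation is 0.24 for CB1 and 0.53 for CB2.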

Cannabinoid receptor 2 [2] = biological target: T1, Cannabinoid receptor 2; test: Agonist activity at human CB2 receptor expressed in CHO cells assessed as inhibition of forskolin-induced cAMP production; type: functional, cell-based
Summary of the method: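 Functional readout is inhibition of forskolin-evoked cAMP accumulation in CHO cells expressing human CB2. IC50 determined from more than four duplicate assay points. Between-day coefficient of variation is 0.63.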

Homo sapiens = species on record: Homo sapiens; test: Selectivity ratio of Ki for human CB1 receptor to Ki for human CB2 receptor
Cannabinoid receptor 2 [3] = biological target: T1, Cannabinoid receptor 2; test: Agonist activity at human CB2 receptor expressed in CHO cells assessed as inhibition of forskolin-induced cAMP production at 2 uM relative to control; type: functional, cell-based
Summary of the method: (§2)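 Forskolin-induced cAMP production measured in human CB2-expressing CHO cells. Emax is the maximum inhibition rate of cAMP production at the indicated concentration.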

Cannabinoid receptor 1 = Cannabinoid receptor 1 (Homo sapiens, UniProt P21554); test: Displacement of [3H]-CP-55,940 from human CB1 receptor expressed in CHO cell membranes; summary of the method: as §1
[4] = biological target: Cannabinoid receptor 2 (Mus musculus) (UniProt P47936); test: Displacement of [3H]-CP-55,940 from mouse spleen CB2 receptor expressed in CHO cell membranes
[5] = Half life in mouse at 1 mg/kg, iv; type: ADME, organism-based; parameters: dose 1 mg/kg, route intravenous; conditions: in vivo
[6] = Total plasma clearance in mouse at 1 mg/kg, iv; type: ADME, organism-based; parameters: dose 1 mg/kg, route intravenous
[7] = Volume of distribution at steady state in mouse at 1 mg/kg, iv; type: ADME, organism-based; parameters: dose 1 mg/kg, route intravenous; conditions: in vivo, read-out: Vdss
Cannabinoid receptor 2 [8] = biological target: T1, Cannabinoid receptor 2; test: Agonist activity at human CB2 receptor expressed in CHO cells assessed as inhibition of forskolin-induced cAMP production at 0.02 uM relative to control; type: functional, cell-based; summary of the method: as §2
Cannabinoid receptor 2 [9] = biological target: T1, Cannabinoid receptor 2; test: Agonist activity at human CB2 receptor expressed in CHO cells assessed as inhibition of forskolin-induced cAMP production at 0.2 uM relative to control; type: functional, cell-based; summary of the method: as §2
Mus musculus [10] = test: Toxicity in po dosed ICR mouse assessed as decrease in locomotor activity at 100 mg/kg, po; type: organism-based; parameters: dose 100 mg/kg, route oral; conditions: in vivo
Mus musculus [11] = test: Oral bioavailability in mouse at 30 mg/kg; type: ADME, organism-based; conditions: in vivo
Mus musculus [12] = test: Antipruritic activity in ICR mouse assessed as inhibition of compound 48/80-induced scratching-behavior at 100 mg/kg, po administered once before challenge relative to control; type: functional
Summary of the method: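 Female ICR mice had their backs clipped. Compound was given orally once (n = 6) in sesame oil or 0.5% methylcellulose. Scratching bouts at the site by hind paws were counted for 30 min. Result compared with the vehicle group by Dunnett's t-test (p<0.05).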

[13] = Cmax in mouse at 30 mg/kg, po; type: ADME, organism-based; parameters: dose 30 mg/kg, route oral; conditions: in vivo
Mus musculus [14] = test: AUC in mouse at 30 mg/kg, po; type: ADME, organism-based, Plasma; parameters: dose 30 mg/kg, route oral; conditions: in vivo
[15] = Half life in mouse at 2 mg/kg, iv; type: ADME, organism-based; parameters: dose 2 mg/kg, route intravenous; conditions: in vivo
[16] = Volume of distribution at steady state in mouse at 2 mg/kg, iv; type: ADME, organism-based; parameters: dose 2 mg/kg, route intravenous; conditions: in vivo, read-out: Vdss

Sequence of Cannabinoid receptor 1 (P21554 whole entry): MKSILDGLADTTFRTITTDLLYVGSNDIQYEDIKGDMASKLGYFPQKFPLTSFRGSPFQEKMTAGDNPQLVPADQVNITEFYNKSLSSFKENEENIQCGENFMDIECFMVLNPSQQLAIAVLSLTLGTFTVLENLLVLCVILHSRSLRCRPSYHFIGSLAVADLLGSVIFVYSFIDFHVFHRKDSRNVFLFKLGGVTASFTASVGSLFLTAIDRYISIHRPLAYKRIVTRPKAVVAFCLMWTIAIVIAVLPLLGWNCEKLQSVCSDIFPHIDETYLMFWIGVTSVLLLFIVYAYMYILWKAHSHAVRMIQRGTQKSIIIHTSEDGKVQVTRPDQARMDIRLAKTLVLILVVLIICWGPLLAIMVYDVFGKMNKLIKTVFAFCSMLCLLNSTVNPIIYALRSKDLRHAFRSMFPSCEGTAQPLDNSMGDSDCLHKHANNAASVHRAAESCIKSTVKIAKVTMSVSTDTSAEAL
T1 sequence (P34972 whole entry): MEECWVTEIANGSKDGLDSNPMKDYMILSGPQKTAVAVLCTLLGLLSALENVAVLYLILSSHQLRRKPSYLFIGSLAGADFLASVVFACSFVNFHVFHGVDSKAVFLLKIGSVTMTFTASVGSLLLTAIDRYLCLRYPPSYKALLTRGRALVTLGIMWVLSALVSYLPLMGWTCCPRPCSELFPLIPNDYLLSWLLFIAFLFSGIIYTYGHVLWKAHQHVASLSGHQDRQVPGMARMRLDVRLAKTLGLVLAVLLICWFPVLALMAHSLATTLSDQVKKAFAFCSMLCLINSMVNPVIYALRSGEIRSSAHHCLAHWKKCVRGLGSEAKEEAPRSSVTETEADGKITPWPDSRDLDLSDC
Sequence of Cannabinoid receptor 2 (Mus musculus) (P47936 whole entry): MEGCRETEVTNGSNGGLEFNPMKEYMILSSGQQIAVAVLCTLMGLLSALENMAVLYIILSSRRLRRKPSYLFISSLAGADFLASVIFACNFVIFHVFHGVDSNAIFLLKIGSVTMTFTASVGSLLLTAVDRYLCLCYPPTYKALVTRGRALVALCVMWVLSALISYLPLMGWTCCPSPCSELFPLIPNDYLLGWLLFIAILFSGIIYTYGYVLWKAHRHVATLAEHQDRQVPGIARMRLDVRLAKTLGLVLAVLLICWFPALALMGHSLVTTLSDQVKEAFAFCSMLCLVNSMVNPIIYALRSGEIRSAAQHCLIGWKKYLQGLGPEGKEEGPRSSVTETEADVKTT

Structure (SMILES) | Ki (Cannabinoid receptor 2 [1]) [nM] | Ratio Ki (Homo sapiens) | Ki (Cannabinoid receptor 1) [nM] | other results
CCCCn1c2c(cc(C(=O)NCc3ccccc3)c1=O)COCC2 | 204 |  |  | 
CCCCn1c2c(cc(C(=O)NC(C)(C)c3ccccc3)c1=O)CCCCCC2 |  |  |  | IC50 (Cannabinoid receptor 2 [2]): 0.2 nM
CCCCn1c2c(cc(C(=O)NCc3ccccc3)c1=O)CCC2 | 16 | 8.9 | 143 | Emax (Cannabinoid receptor 2 [3]): 83%
CCCCn1c2c(cc(C(=O)NC3CCCCC3)c1=O)CCCCCC2 |  | 95 |  | Activity [4]: Active; half-life [5]: 18 min; clearance [6]: 35 mL/min/kg; Vd [7]: 0.89 L/kg; Emax (Cannabinoid receptor 2 [8]): 98%; IC50 (Cannabinoid receptor 2 [2]): < 0.2 nM
O=C(NCc1ccccc1)c1cc2c(n(CCCN3CCOCC3)c1=O)CCCCCC2 | 209 |  |  | 
CCCCn1c2c(cc(C(=O)NC3CCN(C)CC3)c1=O)CCCCCC2 | 147 |  |  | 
CCCCn1c(C)c(C)cc(NS(=O)(=O)c2ccccc2)c1=O | > 5000 |  |  | 
CCCCn1c(C)c(C)cc(C(=O)NCc2ccccc2)c1=O | 66 |  | 606 | 
CCCCn1c(CC)c(C)cc(C(=O)NCc2ccccc2)c1=O | 20 | 16 | 322 | 
CCCCn1c(C)c(C)cc(NC(=O)Nc2ccccc2)c1=O | > 5000 |  |  | 
CCCCn1c2c(cc(C(=O)NC(C)C)c1=O)CCCCCC2 | 4 | 148 | 591 | Emax (Cannabinoid receptor 2 [3]): 92%; IC50 (Cannabinoid receptor 2 [2]): 2.5 nM
CCCCn1c2c(cc(C(N)=O)c1=O)CCCCCC2 | 40 | > 125 | > 5000 | 
CCCCn1c2c(cc(C(=O)NCCc3ccccc3)c1=O)CCCCCC2 |  | 568 |  | Emax (Cannabinoid receptor 2 [9]): 98%
CCCCn1c2c(cc(C(=O)NCc3ccccc3)c1=O)CCCCCC2 |  | 593 |  | Activity [4]: Active; Activity (Mus musculus [10]): Non-toxic; F (Mus musculus [11]): 25%; inhibition in vivo at 100 mg/kg (Mus musculus [12]): 81%; Cmax [13]: 168 ng/mL; AUC (Mus musculus [14]): 390 ng·h/mL; half-life [15]: 16.8 min; Vd [16]: 2.29 L/kg; Emax (Cannabinoid receptor 2 [9]): 100%
CCCCn1c2c(cc(C(=O)NCc3ccccc3)c1=O)CCCC2 | 17 | 44 | 746 | Emax (Cannabinoid receptor 2 [3]): 76%; IC50 (Cannabinoid receptor 2 [2]): 17 nM
CC(C)CCn1c2c(cc(C(=O)NCc3ccccc3)c1=O)CCCCCC2 | 0.9 | 10 | 9 | 
